Measured values taken from ChEMBL document CHEMBL2390820, “3-Biphenylimidazo[1,2-a]pyridines or [1,2-b]pyridazines and analogues, novel Flaviviridae inhibitors” (Eur J Med Chem, 2013).
Values after ≈ are worked out from the molar mass of the structure shown.

Key:
[1] = tested on: Hepatitis C virus; assay: Antiviral activity against HCV genotype 1b infected in Huh5-2 cells assessed as inhibition of viral replication after 4 days by luciferase reporter gene assay; type: functional, organism-based, Hepacivirus hominis, Huh-5-2; details: Hepatitis C virus, genotype 1b, Huh-5-2, 96 h
How it was run: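 Huh 5-2 cells carrying the HCV subgenomic luciferase replicon were seeded at 5 × 10³/well with compound and incubated 4 days at 37 °C. Medium was removed and luciferase activity quantified. EC50 is the minimum concentration reducing replicon-driven luciferase signal by 50%.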

[2] = Cytotoxicity against human Huh5-2 cells assessed as growth inhibition after 3 days by MTS assay; type: cell-based, Huh-5-2
How it was run: (§1)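 MDBK or Huh 5-2 cells were seeded at 5 × 10³/well in MEM-FCS, with serial compound dilutions added 24 h later. Cells proliferated 3 days at 37 °C, then metabolic activity was read by MTS/PMS. CC50 is the concentration inhibiting proliferation of exponentially growing cells by 50%, by linear interpolation.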

[3] = Selectivity index, ratio of CC50 for Huh5-2 cells to EC50 for HCV genotype 1b infected in Huh5-2 cells; design: species or system Huh-5-2
How it was run: (§2)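 Selectivity index is the ratio of CC50 from the 3-day MTS/PMS proliferation assay to EC50 in the same cell line. For Huh 5-2 the EC50 is from the luciferase replicon assay; for MDBK it is from the MTS CPE assay.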

[4] = Antiviral activity against BVDV NADL infected in MDBK cells assessed as inhibition of virus-induced cytopathic effect formation after 5 days by MTS assay; type: functional, cell-based, Bovine viral diarrhea virus 1-NADL; details: Bovine viral diarrhea virus isolates and strains, 120 h
How it was run: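 MDBK cells were seeded at 5 × 10³/well in MEM-FCS and held 24 h at 37 °C, 5% CO₂. Medium was replaced with 5-fold serial compound dilutions, then BVDV inoculum was added at MOI 2. CPE was read by MTS as OD at 490 nm. EC50 is the concentration giving 50% protection against virus-induced CPE, by linear interpolation.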

[5] = Selectivity index, ratio of CC50 for MDBK cells to EC50 for BVDV NADL infected in MDBK cells; how it was run: as §2
[6] = Cytotoxicity against MDBK cells assessed as growth inhibition after 3 days by MTS assay; type: cell-based, Bos taurus; details: cattle; how it was run: as §1

SMILES	EC50 [1]	CC50 at 72 h [2]	Ratio CC50/EC50 [3]	EC50 [4]	Ratio CC50/EC50 [5]	CC50 at 72 h [6]
COc1ccccc1-c1nc2ccccn2c1-c1cccc(-c2cccc(O)c2)c1	3.5 µg/mL (≈ 8.92 µM)	40.3 µg/mL (≈ 103 µM)	11.4			
Fc1ccc(-c2nc3ccc(N4CCOCC4)nn3c2-c2ccccc2-c2ccccc2)cc1	11.1 µg/mL (≈ 24.6 µM)	11.1 µg/mL (≈ 24.6 µM)	1	11 µg/mL (≈ 24.4 µM)	3	31 µg/mL (≈ 68.8 µM)
CCOC(=O)c1nc2ccc(-c3ccsc3)cn2c1-c1cccc(-c2ccccc2)c1	53.1 µg/mL (≈ 125 µM)	> 118 µg/mL	>2.2	> 67.7 µg/mL		67.7 µg/mL (≈ 159 µM)
COc1cccc(-c2nc3ccc(-c4ccsc4)cn3c2-c2cccc(-c3ccccc3)c2)c1	52.4 µg/mL (≈ 114 µM)	85.2 µg/mL (≈ 186 µM)	1.6	15 µg/mL (≈ 32.7 µM)	>6.7	> 100 µg/mL
Fc1ccc(-c2nc3ccc(N4CCOCC4)nn3c2-c2ccc(-c3ccccc3)cc2)cc1		33.3 µg/mL (≈ 73.9 µM)		> 50 µg/mL	>1	> 50 µg/mL
COc1ccccc1-c1cccc(-c2c(-c3ccc(F)cc3)nc3ccccn23)c1	10.7 µg/mL (≈ 27.1 µM)	29.7 µg/mL (≈ 75.3 µM)	2.8	2.7 µg/mL (≈ 6.84 µM)	3.2	8.5 µg/mL (≈ 21.5 µM)
COc1ccc(-c2cccc(-c3c(-c4ccc(F)cc4)nc4ccccn34)c2)cc1	1.63 µg/mL (≈ 4.13 µM)	34.8 µg/mL (≈ 88.2 µM)	21.3	2.8 µg/mL (≈ 7.1 µM)	>36	> 100 µg/mL
Fc1ccc(-c2nc3ccccn3c2-c2cccc(-c3ccncc3)c2)cc1	20.2 µg/mL (≈ 55.3 µM)	45.5 µg/mL (≈ 125 µM)	2.3	0.98 µg/mL (≈ 2.68 µM)	7.1	7 µg/mL (≈ 19.2 µM)
COc1ccccc1-c1nc2ccccn2c1-c1cccc(-c2ccc(O)cc2)c1	18.8 µg/mL (≈ 47.9 µM)	43.8 µg/mL (≈ 112 µM)	2.3	17.7 µg/mL (≈ 45.1 µM)	>5.6	> 100 µg/mL
c1ccc(-c2cccc(-c3cnc4ccc(-c5ccsc5)cn34)c2)cc1	89.5 µg/mL (≈ 254 µM)	> 142 µg/mL	>1.6	> 100 µg/mL	>1	> 100 µg/mL
CC(C)(C)c1nc2ccc(-c3ccsc3)nn2c1-c1cccc(-c2ccccc2)c1	22.7 µg/mL (≈ 55.4 µM)	63.2 µg/mL (≈ 154 µM)	2.8	37.9 µg/mL (≈ 92.5 µM)	>2.6	> 100 µg/mL
Fc1ccc(-c2nc3ccc(-c4ccccc4)cn3c2-c2cccc(-c3ccccc3)c2)cc1	52.2 µg/mL (≈ 118 µM)	56.8 µg/mL (≈ 129 µM)	1.09	12 µg/mL (≈ 27.2 µM)	>4	> 50 µg/mL
COc1ccccc1-c1nc2ccc(-c3ccsc3)nn2c1-c1cccc(-c2ccoc2)c1	11.1 µg/mL (≈ 24.7 µM)	15.7 µg/mL (≈ 34.9 µM)	1.4	> 100 µg/mL		> 100 µg/mL
Fc1ccc(-c2cccc(-c3c(-c4ccc(F)cc4)nc4ccccn34)c2)cc1	10.3 µg/mL (≈ 26.9 µM)	54.5 µg/mL (≈ 143 µM)	5.3	3.9 µg/mL (≈ 10.2 µM)	1.4	5.4 µg/mL (≈ 14.1 µM)
CN1CCN(c2ccc3nc(-c4ccc(F)cc4)c(-c4ccc(-c5ccccc5)cc4)n3n2)CC1		45.3 µg/mL (≈ 97.7 µM)		> 50 µg/mL	>1	> 50 µg/mL
Fc1ccc(-c2nc3ccc(-c4ccsc4)cn3c2-c2cccc(-c3ccccc3)c2)cc1	> 112 µg/mL	> 112 µg/mL	>1	0.74 µg/mL (≈ 1.66 µM)	>45	> 33 µg/mL
Fc1ccc(-c2nc3ccccn3c2-c2cccc(-c3ccoc3)c2)cc1	19.2 µg/mL (≈ 54.2 µM)	66.2 µg/mL (≈ 187 µM)	3.4	1.7 µg/mL (≈ 4.8 µM)	3.2	5.6 µg/mL (≈ 15.8 µM)
Fc1ccc(-c2nc3ccc(-c4ccsc4)nn3c2-c2cccc(-c3ccccc3)c2)cc1	11.2 µg/mL (≈ 25 µM)	13.4 µg/mL (≈ 29.9 µM)	1.2	1.7 µg/mL (≈ 3.8 µM)	8	13 µg/mL (≈ 29 µM)
Fc1ccc(-c2nc3ccccn3c2-c2cccc(-c3cc4ccccc4o3)c2)cc1	28 µg/mL (≈ 69.2 µM)	54.9 µg/mL (≈ 136 µM)	2			
Fc1ccc(-c2nc3ccc(N4CCOCC4)nn3c2-c2cccc(-c3ccccc3)c2)cc1		11.1 µg/mL (≈ 24.6 µM)		4 µg/mL (≈ 8.88 µM)	3	12 µg/mL (≈ 26.6 µM)
